Beta apoptosis – beta cell apoptosis inhibition. INS-1E cytokine-induced death, ATP luminescence, 48 h; percent of positive-control rescue, neutral wells zero. protection from apoptosis, % (no concentration beside the values). hit rate 0.8% among 300,000;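 active = Every replicate reaches about 75%, or at least half do and their mean reaches it too, limit read from the data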;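 note: higher means more ATP so stronger rescue from cytokine killing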
NLRP3 yeast inh – NALP3 inhibition in yeast | Yeast reconstituted NLRP3/ASC/caspase-1, beta-gal luminescence, 24 h | inhibition, % at 10 µM | hit rate 0.39% among 330,000 | AID 2825;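 active = inhibition of 50% or more; inactive = inhibition below 50%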
Calb FLC – C. albicans growth modulation with fluconazole. C. albicans CaCi-2 (fluconazole-resistant clinical isolate) + fluconazole, Alamar Blue growth, 48 h. growth inhibition, % (no concentration beside the values). hit rate 0.57% among 300,000. AID 1979;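 active = growth inhibition above about 58% in most replicates, limit read from the data, passing the limit was not always enough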;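 note: all wells also contain fluconazole at 8 µg/ml as a sub-toxic cotreatment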
Mdm2 MdmX PPI – inhibitors of human Mdm2/MdmX interaction; O15151+Q00987; SaOS-2 split-luciferase Mdm2/MdmX complementation, luminescence; inhibition, % at 8 µM; hit rate 3% among 330,000; AID 485346;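 active = inhibition of at least 50% at 8 µM in the primary screen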
CSC inhib – cancer stem cell inhibition | cancer stem cell-like cells viability, luminescence | inhibition, % at 7.5 µM | hit rate 1.1% among 300,000 | AID 2717; in the data active = inhibition above about 75%; tested in HMLE shEcad cells
T cruzi inh – T. cruzi replication inhibition. hit rate 1.4% among 300,000. T. cruzi beta-gal in NIH3T3, luminescence, 90 h. inhibition, % (test concentration not listed);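 active = mean inhibition across valid replicates above about 55%, limit read from the data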;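 note: signal also drops with host cell toxicity which is not excluded here; higher percent means less beta-gal luminescence so fewer parasites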
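System: mouse NIH/3T3 fibroblasts infected with β-gal-expressing T. cruzi Tulahuen C4 / Input: NIH/3T3 cells, 5,000 per well / Buffer or medium: Low-serum DMEM with 2% FBS / Probe or stimulus: 5000 reporter trypomastigotes per well / Schedule: ≥90 h infection period, 3 h prior cell attachment / Measured by: GalScreen luminescence, 60 min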
Hits are given with their value; – = inactive; ? = inconclusive; · = not tested or not shown. An excerpt weighted towards active compounds, which were near 5.3% of everything screened.

SMILES	Beta apoptosis	NLRP3 yeast inh	Calb FLC	Mdm2 MdmX PPI	CSC inhib	T cruzi inh
Cc1ccc(-n2sc3ccccc3c2=O)cc1	–	–	–	–	–	74
COc1cccc(CN(Cc2ccco2)S(=O)(=O)c2ccc(S(=O)(=O)NCc3ccccc3)cc2)c1OC	–	–	–	–	–	·
CCC1(C)Cc2nc(Cl)c(C#N)cc2CO1 (stereo not given)	–	–	–	–	–	–
COc1ccc(OC)c(NS(=O)(=O)c2ccc(NC(=O)C3COc4ccccc4O3)cc2)c1 (stereo not given)	–	–	–	–	–	–
Cc1cc(C)cc(OCC(=O)N/N=C/c2ccc([N+](=O)[O-])o2)c1	–	–	?	–	–	60
CCOC(=O)C1=C(COC(=O)CNC(=O)c2ccccc2F)NC(=O)NC1C (stereo not given)	–	–	–	–	–	–
CCCCN(CC)C(=O)c1cc2cc3ccc(Cl)cc3nc2o1	–	–	–	–	–	–
Cc1nc(-c2ccc(Cl)cc2)sc1C(=O)O	–	–	–	–	–	–
c1ccc(C[n+]2csc3ccccc32)cc1	–	–	?	–	–	–
CC1=NN(C(=O)c2ccccc2-n2cccc2)C(O)(C(F)(F)F)C1 (stereo not given)	·	–	–	–	·	–
Cc1ccc(-c2csc3ncnc(SCC(=O)Nc4nnc(C)s4)c23)cc1	–	–	–	–	–	–
Cc1ccc(C=C2C(Cl)=C(Cl)C(Cl)=C2Cl)cc1	–	–	–	–	100	–
O=C(CSc1nnc(NCc2ccccc2)s1)NC1CCS(=O)(=O)C1 (stereo not given)	–	–	–	–	–	–
O=C(NCCc1ccccc1F)C1CCCN1S(=O)(=O)c1ccc2ccccc2c1 (stereo not given)	–	–	–	–	–	75
N#Cc1nc(-c2ccc(OCc3ccccc3)cc2)oc1NCCCn1ccnc1	–	–	?	–	88	–
CCn1c2ccccc2c2cc(NC(=O)C(C)C)ccc21	–	–	96	–	–	–
CN(C)CC/C=C1\c2ccccc2Sc2ccc(Cl)cc21	–	–	–	–	–	–
O=C(Cn1c(=O)oc2cc(S(=O)(=O)N3CCCC3)ccc21)N1CCc2ccccc2C1	–	–	–	–	–	–
COc1cccc(-c2sc3ccc(OC)cc3c2C#CCCO)c1	–	–	·	–	116	·
O=C(CCc1ccccc1)NNc1cc(N2CCCCC2)nc(N2CCCCC2)n1	–	–	–	–	–	57
CCCCC[C@@H]1C=C(C(=O)O)[C@H](c2ccc(Cl)c(Cl)c2)N1S(=O)(=O)c1ccc(C)cc1	–	–	·	–	98.4	·
C=CCOc1ccc(/C=N\NC(N)=S)cc1	–	–	–	–	–	64
Cc1nc2ccc(NS(=O)(=O)c3ccc4c(c3)OCCO4)cc2s1	123.0	–	–	–	–	–
CC(C)c1ccc2[nH]c(O)c(N=NC(=O)c3cccc(S(=O)(=O)Nc4ccccc4Cl)c3)c2c1	–	–	–	–	–	–
CCN1CCN(CCCN(Cc2ccco2)C(=S)Nc2ccccc2Cl)CC1	–	–	–	–	–	–
SMILES	Beta apoptosis	NLRP3 yeast inh	Calb FLC	Mdm2 MdmX PPI	CSC inhib	T cruzi inh
N=C(N)c1ccc(/C=C/c2ccc(C(=N)N)cc2O)cc1	–	–	95	–	–	–
COc1ccc(-c2cc(C(F)F)n3ncc(C(=O)Nc4ccc(C(=O)N5CCOCC5)cc4)c3n2)cc1	–	–	–	–	–	–
O=[N+]([O-])c1cccc(-c2csc(N/N=C/c3cccc(O)c3)n2)c1	–	–	–	–	87	?
CC1CCN(c2ccc(C(=O)NCCc3ccccc3)cn2)CC1	–	–	–	–	–	–
COc1cc(C#Cc2c(-c3cncn3C)n(C)c3ccc(-c4ccc5[nH]ccc5c4)cc23)cc(OC)c1	–	–	·	–	–	·
CC(=O)Nc1ccc(NC2=C/C(=N/S(=O)(=O)c3cccs3)c3ccccc3C2=O)cc1	101	–	?	–	–	56
COc1cccc(CC2(CO)CCCN(Cc3ccc(CN4CCCCC4)s3)C2)c1 (stereo not given)	–	–	?	–	–	71
CCOP(=O)(OCC)C(NC(=O)c1ccc(OC)c(OC)c1)c1ccccc1 (stereo not given)	–	–	–	–	–	–
Cc1nnc(Sc2cc(C(=O)NCCCN(C)Cc3ccccc3)c3ccccc3n2)s1	·	–	–	–	–	64
CCn1c(SCC(=O)Nc2ccccc2)nnc1C1CCCCC1	–	–	–	–	–	–

Compound activity deposited in PubChem by several laboratories.
